Tests used:
HT-29 [1] = assay: Growth inhibition of HT29 cells assessed as relative survival at 150 uM after 2 hrs relative to control; type: functional, Homo sapiens
Method in brief: (§1)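 HT-29 colon carcinoma cells were exposed to drug for 2 h at 41°C, with DMSO as vehicle. Drug was then washed off and cells grown 14 days in fresh medium. Colonies of more than 50 cells were stained with crystal violet and counted. Survival was corrected for plating efficiency (vehicle, 2 h, 37°C) and for 2 h drug exposure at 37°C; vehicle at 41°C was set to 1.0. Student's t test.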

HT-29 [2] = assay: Cell survival of human HT29 cells at 150 uM after 2 hrs; type: functional; details: HT-29, 2 h, read-out: Survival
HT-29 [3] = assay: Growth inhibition of HT29 cells assessed as relative survival at 50 uM after 2 hrs relative to control; type: functional, Homo sapiens; method in brief: as §1
HT-29 [4] = assay: Growth inhibition of HT29 cells at 50 uM after 2 hrs; type: functional; details: Homo sapiens, HT-29, 2 h; method in brief: as §1

Compound	Survival (HT-29 [1])	viability at 150 µM (HT-29 [2])	Survival (HT-29 [3])	inhibition at 50 µM (HT-29 [4])
OC1/C(=C/c2cn(Cc3ccccc3)c3ccc(Br)cc23)N2CCC1CC2 (configuration not stated)	0.59	> 70%		
OC1/C(=C/c2cn(Cc3ccc(Cl)cc3)c3ccccc23)N2CCC1CC2 (configuration not stated)		< 70%	0.07	
Cc1ccc(Cn2cc(/C=C3/C(O)C4CCN3CC4)c3cc(C)ccc32)cc1 (configuration not stated)		< 70%	0.59	
O=C1/C(=C/c2cn(Cc3ccccc3)c3ccc(Br)cc23)N2CCC1CC2	1	> 70%		
O=C1/C(=C/c2cn(Cc3ccc(F)cc3)c3ccc(Br)cc23)N2CCC1CC2	0.81	> 70%		
Cc1ccc2c(c1)c(/C=C1/C(=O)C3CCN1CC3)cn2Cc1ccccc1	0.98	> 70%		
Cc1ccc(Cn2cc(/C=C3/C(=O)C4CCN3CC4)c3cc(C)ccc32)cc1	1	> 70%		
COc1ccc(Cn2cc(/C=C3/C(=O)C4CCN3CC4)c3cc(Br)ccc32)cc1	0.86	> 70%		
COc1ccc2c(c1)c(/C=C1/C(=O)C3CCN1CC3)cn2Cc1ccccc1	0.75	> 70%		
Cc1ccc(Cn2cc(/C=C3/C(=O)C4CCN3CC4)c3ccccc32)cc1	1	> 70%		
Cc1ccc(Cn2cc(/C=C3/C(O)C4CCN3CC4)c3ccccc32)cc1 (configuration not stated)		< 70%	0.59	
OC1/C(=C/c2cn(Cc3ccccc3)c3ccccc23)N2CCC1CC2 (racemic)	0.06		1	93%
OC1/C(=C/c2cn(Cc3ccc(F)cc3)c3ccc(Br)cc23)N2CCC1CC2 (configuration not stated)	0.52	> 70%		
Cc1ccc(Cn2cc(/C=C3/C(=O)C4CCN3CC4)c3cc(Br)ccc32)cc1	1	> 70%		
O=C1/C(=C/c2cn(Cc3ccc(Cl)cc3)c3ccccc23)N2CCC1CC2	0.56	> 70%		
OC1/C(=C/c2cn(Cc3ccc(Cl)cc3)c3ccc(Br)cc23)N2CCC1CC2 (configuration not stated)	0.9	> 70%		
OC1/C(=C/c2cn(Cc3ccc(F)cc3)c3ccccc23)N2CCC1CC2 (configuration not stated)		< 70%	0.7	
Cc1ccc2c(c1)c(/C=C1/C(O)C3CCN1CC3)cn2Cc1ccccc1 (configuration not stated)	1	> 70%		
O=C1/C(=C/c2cn(Cc3ccc(F)cc3)c3ccccc23)N2CCC1CC2	0.71	> 70%		
COc1ccc2c(c1)c(/C=C1/C(O)C3CCN1CC3)cn2Cc1ccccc1 (configuration not stated)		< 70%	0.76	
O=C1/C(=C/c2cn(Cc3ccccc3)c3ccccc23)N2CCC1CC2	0.5			
OC1/C(=C/c2cn(Cc3ccccc3Br)c3ccc(Br)cc23)N2CCC1CC2 (configuration not stated)	0.58	> 70%		
O=C1/C(=C/c2cn(Cc3ccccc3Br)c3ccc(Br)cc23)N2CCC1CC2	0.96	> 70%		
COc1ccc(Cn2cc(/C=C3/C(O)C4CCN3CC4)c3cc(Br)ccc32)cc1 (configuration not stated)	0.61	> 70%		
Cc1ccc(Cn2cc(/C=C3/C(O)C4CCN3CC4)c3cc(Br)ccc32)cc1 (configuration not stated)	0.78	> 70%		
O=C1/C(=C/c2cn(Cc3ccc(Cl)cc3)c3ccc(Br)cc23)N2CCC1CC2	1	> 70%		

From ChEMBL document CHEMBL1138305, “Novel substituted (Z)-2-(N-benzylindol-3-ylmethylene)quinuclidin-3-one and (Z)-(+/-)-2-(N-benzylindol-3-ylmethylene)quinuclidin-3-ol derivatives as potent thermal sensitizing agents” (2007)
